Test results taken from ChEMBL document CHEMBL1764985, “Design, synthesis, and evaluation of coumarin-based molecular probes for imaging of myelination” (J Med Chem, 2011).
Activity calls are given as the source filed them. The rule behind the calls is not given here.

Experiments:
[1] = molecular target: Myelin basic protein (Mus musculus) (UniProt P04370); experiment: Binding affinity to corpus collosum myelin in central nervous system of mouse […] by fluorescent microscopy; format: tissue-based; details: Corpus callosum
Myelin basic protein (Mus musculus), sequence (P04370 whole entry, the tested form may be a part): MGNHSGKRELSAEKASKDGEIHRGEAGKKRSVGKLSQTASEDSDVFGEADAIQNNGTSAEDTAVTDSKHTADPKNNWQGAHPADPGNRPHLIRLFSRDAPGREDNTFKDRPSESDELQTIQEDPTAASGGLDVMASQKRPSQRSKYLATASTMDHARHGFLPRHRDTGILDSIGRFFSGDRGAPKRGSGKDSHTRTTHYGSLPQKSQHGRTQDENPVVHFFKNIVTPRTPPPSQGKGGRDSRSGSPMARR

Mus musculus [2] = species: Mus musculus; experiment: Selectivity for mouse white matter myelin over gray matter myelin; format: tissue-based
Outline: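 Mouse brain sections stained with compound at 100 μM. Fluorescence intensity measured in predefined ROIs: part of the corpus callosum (white matter) and a subcortical gray matter region. White/gray intensity ratio calculated; mean ± SD, n = 3.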

[3] = molecular target: Myelin basic protein (Mus musculus) (UniProt P04370); experiment: Binding affinity to temporal cortex myelin in mouse by fluorescent microscopy; format: tissue-based
Outline: (§1)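 Wild-type mice given 40 mg/kg via tail vein under anesthesia, then perfused transcardially with saline followed by 4% PFA in PBS. Brain sections imaged by fluorescence microscopy (BP470/40 nm filter) for in situ staining in cerebellum, caudate putamen/striatum and temporal cortex. Same sections co-stained with anti-MBP antibody for comparison.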

[4] = Lipophilicity, log P of the compound; format: physicochemical; details: octanol/water
[5] = molecular target: Myelin basic protein (Mus musculus) (UniProt P04370); experiment: Binding affinity to caudate putamen myelin in mouse by fluorescent microscopy; format: tissue-based; outline: as §1
[6] = Half life of the compound in mouse brain; format: ADME, tissue-based
[7] = molecular target: Myelin basic protein (Mus musculus) (UniProt P04370); experiment: Binding affinity to sciatic nerve myelin in peripheral nervous system of mouse at 100 uM […] by Black gold II staining
Mus musculus [8] = experiment: Binding affinity to sciatic nerve myelin in C57BL/6 mouse at 40 mg/kg after 20 mins, iv after 10 mins by fluorescent microscopy; format: functional, organism-based; set-up: dose 40 mg/kg
Outline: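 Eight-week C57BL/6 mice dosed 40 mg/kg by tail vein in saline; saline alone as control. At 10 min, mice anesthetized with isoflurane and sciatic nerves surgically exposed and imaged under a dissection fluorescence microscope (LP 590 filter). Nerves imaged again after perfusion.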

[9] = molecular target: Myelin basic protein (Mus musculus) (UniProt P04370); experiment: Binding affinity to corpus collosum myelin in myelin deficient shiverer mouse assessed as myelination levels at 100 uM after 20 mins by fluorescent microscopy relative to control; details: Corpus callosum
Outline: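 Frozen 20 μm brain sections from wild-type C57BL/6 and shiverer (C3Fe.SWV-Mbp^shi/J) mice stained with compound at 100 μM, with anti-MBP immunostaining of the same sections. Pixel intensity in a corpus callosum ROI (midline to below cingulum apex) quantified. Wild-type set to 100, shiverer expressed as percentage. Nonpaired Student's t test.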

[10] = molecular target: Myelin basic protein (Mus musculus) (UniProt P04370); experiment: Binding affinity to cerebellum myelin in central nervous system of mouse […] by fluorescent microscopy

Row | SMILES | Activity [1] | further results
1 | O=c1oc2ccccc2cc1-c1ccc([N+](=O)[O-])cc1 | inactive | 
2 | CC(=O)Oc1ccc2cc(-c3ccc(N(C)C)cc3)c(=O)oc2c1 | Active | white/gray matter fluorescence ratio (Mus musculus [2]): 1.35
3 | CCN(CC)c1ccc(-c2ccc3cc(-c4nc5ccccc5n4C)c(=O)oc3c2)cc1 | Active | 
4 | O=c1cc(O)c2ccccc2o1 | inactive | 
5 | CN(C)c1ccc2c(C(F)(F)F)cc(=O)oc2c1 | inactive | 
6 | CC(=O)Oc1ccc2oc(=O)c(-c3ccc(N(C)C)cc3)cc2c1 | Active | white/gray matter fluorescence ratio (Mus musculus [2]): 1.53
7 | COc1ccc2ccc(=O)oc2c1 | inactive | 
8 | CN(C)c1ccc(-c2cc3cc(OCCCF)ccc3oc2=O)cc1 | Active | white/gray matter fluorescence ratio (Mus musculus [2]): 1.38
9 | O=c1oc2cc(O)ccc2cc1-c1ccccc1 | inactive | 
10 | Cc1cc(=O)oc2ccccc12 | inactive | 
11 | Nc1ccc(-c2cc3ccccc3oc2=O)cc1 | Active | white/gray matter fluorescence ratio (Mus musculus [2]): 1.39
12 | Nc1ccc2c(C(F)(F)F)cc(=O)oc2c1 | inactive | 
13 | O=c1ccc2ccccc2o1 | inactive | 
14 | CN(C)c1ccc(-c2cc3cc(OCCF)ccc3oc2=O)cc1 | Active | white/gray matter fluorescence ratio (Mus musculus [2]): 1.33
15 | CCN(CC)c1ccc(-c2ccc3cc(-c4nc5ccccc5s4)c(=O)oc3c2)cc1 | Active | 
16 | CN(C)c1ccc(-c2cc3cc(F)ccc3oc2=O)cc1 | Active | 
17 | Nc1ccc(-c2cc3cc(F)ccc3oc2=O)cc1 | Active | 
18 | CN(C)c1ccc(-c2cc3cc(O)ccc3oc2=O)cc1 | Active | white/gray matter fluorescence ratio (Mus musculus [2]): 1.48

Row | SMILES | Activity [1] | further results
19 | CN(C)c1ccc(-c2cc3ccc(OCCF)cc3oc2=O)cc1 | Active | white/gray matter fluorescence ratio (Mus musculus [2]): 1.52
20 | CCN(CC)c1ccc(-c2ccc3cc(-c4nc5ccccc5[nH]4)c(=O)oc3c2)cc1 | Active | 
21 | Nc1cc2ccccc2oc1=O | inactive | 
22 | CN(C)c1ccc(-c2cc3ccc(O)cc3oc2=O)cc1 | Active | white/gray matter fluorescence ratio (Mus musculus [2]): 1.25
23 | O=c1oc2ccccc2cc1-c1ccccc1 | inactive | 
24 | CCN(CC)c1ccc(-c2ccc3cc(-c4ccc(N)cc4)c(=O)oc3c2)cc1 | Active | 
25 | O=c1oc2ccccc2cc1O | inactive | 
26 | CN(C)c1ccc(-c2cc3ccccc3oc2=O)cc1 | Active | white/gray matter fluorescence ratio (Mus musculus [2]): 1.34
27 | O=c1cc(C(F)(F)F)c2ccc(O)cc2o1 | inactive | 
28 | O=c1oc2ccc(F)cc2cc1-c1ccc([N+](=O)[O-])cc1 | inactive | 
29 | Cc1ccc2ccc(=O)oc2c1 | inactive | 
30 | CN(C)c1ccc(-c2cc3ccc(OCCCF)cc3oc2=O)cc1 | Active | Activity [3]: Active; logP [4]: 3.82; Activity [5]: Active; half-life [6]: 20 min; Activity [7]: Active; white/gray matter fluorescence ratio (Mus musculus [2]): 1.54; Activity (Mus musculus [8]): Active; Activity [9]: 12%; Activity [10]: Active
31 | CCN(CC)c1ccc(-c2ccc3cc(C(=O)c4cccs4)c(=O)oc3c2)cc1 | Active | 
32 | CCN(CC)c1ccc(-c2ccc3cc(-c4ccc([N+](=O)[O-])cc4)c(=O)oc3c2)cc1 | Active | 
33 | CCN(CC)c1ccc(-c2ccc3cc(-c4ccc(CBr)cc4)c(=O)oc3c2)cc1 | Active | 
34 | O=c1oc2ccccc2c(O)c1Cc1c(O)c2ccccc2oc1=O | inactive | 
35 | Nc1cc(=O)oc2ccccc12 | inactive | 
